# PMC3149845 (The Journal of neuroscience : the official journal of the …, 2011)
# Peptide text beside a SMILES is read from it.
# Legend:
# [1] = biological target: hTas1R2:S40T/V66L/I67S/D142E+hTas1R3 (Homo sapiens, UniProt Q8TE23, D142E/I67S/S40T/V66L); experiment: Ca2+ mobilization, mutated human receptor; assay type: cell-based; settings: aspartame 10mM, neotame 1mM, sucralose 2 mM; compared with hTas1R2/hTas1R3
# In short: (§1)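 HEK293E cells grown at 37°C in Opti-MEM with 5% FBS and seeded at 50,000/well. Cells co-lipofected with Tas1R plasmids and Gα16-gust44 (0.06 μg each per well); medium changed at 20 h, assayed 24 h later. Cells loaded 1 h with Fluo-4 AM in HEPES-buffered HBSS. Tastant added at 30 s; fluorescence (ex 488/em 525 nm) read every 2 s for 150 s more. ΔF/F normalised to human receptor maximal sucralose response; mean ± SEM, three independent experiments.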
# smTas1R2/smTas1R3 = smTas1R2/smTas1R3 (Saimiri sciureus, UniProt A3QP08); experiment: Ca2+ mobilization, wild type squirrel monkey sweet taste receptor; assay type: cell-based, squirrel monkey (Saimiri sciureus); settings: HEK293E cells with Gα16-gust44
# hTas1R2/hTas1R3 = biological target: T1, hTas1R2/hTas1R3 (Homo sapiens, UniProt Q8TE23); experiment: Ca2+ mobilization, wild type human sweet taste receptor; assay type: cell-based; settings: for response in dose-response experiment: HEK293E cells with Gα16-gust44; for Bottom (B) of sigmoid dose-response fit / Top (T) of sigmoid dose-response fit: ΔF/F normalized to maximum response of hTas1R2/hTas1R3 to neotame
# T1 sequence (Q8TE23 20-839): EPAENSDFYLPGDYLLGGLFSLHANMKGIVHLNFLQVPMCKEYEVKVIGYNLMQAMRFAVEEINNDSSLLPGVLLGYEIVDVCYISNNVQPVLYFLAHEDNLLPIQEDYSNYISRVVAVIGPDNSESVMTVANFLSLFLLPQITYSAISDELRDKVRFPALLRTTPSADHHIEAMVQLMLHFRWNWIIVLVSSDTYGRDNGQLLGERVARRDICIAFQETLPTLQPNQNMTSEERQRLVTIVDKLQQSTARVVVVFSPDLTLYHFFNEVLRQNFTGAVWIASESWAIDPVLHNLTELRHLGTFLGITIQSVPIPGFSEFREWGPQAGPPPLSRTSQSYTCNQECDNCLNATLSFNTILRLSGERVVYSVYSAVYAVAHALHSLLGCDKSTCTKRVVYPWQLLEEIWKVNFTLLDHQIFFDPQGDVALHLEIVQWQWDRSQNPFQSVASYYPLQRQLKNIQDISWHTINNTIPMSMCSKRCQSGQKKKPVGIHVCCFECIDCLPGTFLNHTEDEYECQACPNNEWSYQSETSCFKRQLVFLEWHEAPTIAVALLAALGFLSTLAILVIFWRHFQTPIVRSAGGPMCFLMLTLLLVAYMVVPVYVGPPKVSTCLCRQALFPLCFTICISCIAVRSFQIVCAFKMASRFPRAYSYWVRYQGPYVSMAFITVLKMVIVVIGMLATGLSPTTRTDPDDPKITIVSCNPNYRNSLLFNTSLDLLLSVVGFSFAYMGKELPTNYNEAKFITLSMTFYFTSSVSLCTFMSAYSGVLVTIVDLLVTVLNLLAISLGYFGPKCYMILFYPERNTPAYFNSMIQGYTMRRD
# T1 sequence (Q7RTX0 21-852 partner): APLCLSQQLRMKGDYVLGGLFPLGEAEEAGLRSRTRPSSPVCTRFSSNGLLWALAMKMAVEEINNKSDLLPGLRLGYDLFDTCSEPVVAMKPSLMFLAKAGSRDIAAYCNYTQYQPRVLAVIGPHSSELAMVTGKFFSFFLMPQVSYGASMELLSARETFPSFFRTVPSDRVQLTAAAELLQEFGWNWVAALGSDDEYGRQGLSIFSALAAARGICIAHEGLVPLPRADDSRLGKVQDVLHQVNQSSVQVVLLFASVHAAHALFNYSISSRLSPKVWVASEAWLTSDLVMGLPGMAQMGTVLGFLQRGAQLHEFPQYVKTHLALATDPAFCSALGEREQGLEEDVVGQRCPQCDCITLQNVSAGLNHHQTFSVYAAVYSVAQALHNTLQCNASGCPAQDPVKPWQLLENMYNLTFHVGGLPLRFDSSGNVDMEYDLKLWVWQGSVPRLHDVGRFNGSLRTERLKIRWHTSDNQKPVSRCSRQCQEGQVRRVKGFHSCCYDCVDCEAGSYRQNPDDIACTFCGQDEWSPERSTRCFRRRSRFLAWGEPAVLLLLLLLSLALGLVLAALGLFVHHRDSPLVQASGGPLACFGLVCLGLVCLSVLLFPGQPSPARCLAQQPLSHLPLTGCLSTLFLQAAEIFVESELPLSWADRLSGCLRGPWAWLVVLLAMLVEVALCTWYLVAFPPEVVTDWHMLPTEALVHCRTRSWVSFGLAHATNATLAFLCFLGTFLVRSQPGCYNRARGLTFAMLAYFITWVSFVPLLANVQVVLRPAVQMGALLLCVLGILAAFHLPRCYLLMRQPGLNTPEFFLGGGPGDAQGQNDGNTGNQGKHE
# In short: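 HEK293E cells (Opti-MEM, 5% FBS, 37°C) were seeded at 50,000/well and cotransfected with Tas1R plasmids and Gα16-gust44 (0.06 μg each per well). Medium changed at 20 h; assayed 24 h later after 1 h loading with 3 μm Fluo-4 AM in HBSS/20 mm HEPES. Fluorescence (ex 488/em 525 nm) read 2 s apart; tastant added at 30 s, 150 s further. Peak ΔF/F sigmoid-fitted; three independent experiments.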
# [2] = biological target: hTas1R2:S40T/I67S+hTas1R3 (Homo sapiens, UniProt Q8TE23, I67S/S40T); experiment: Ca2+ mobilization, mutated human receptor; assay type: cell-based; settings: aspartame 10mM, neotame 1mM, sucralose 2 mM; compared with hTas1R2/hTas1R3
# In short: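 Mutant hTas1R2 with hTas1R3 and Gα16-gust44 in HEK293E cells (50,000/well, 0.06 μg each plasmid per well); 44 h post-transfection, loaded with 3 μM Fluo-4 AM in HBSS/20 mM HEPES for 1 h. Fluorescence (ex 488/em 525 nm) recorded every 2 s, tastant at 30 s, 150 s further. ΔF/F normalized to the hTas1R2/hTas1R3 sucralose (2 mm) maximum; three independent experiments; one-way ANOVA with Tukey test.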
# smTas1R2:T40S+smTas1R3 = smTas1R2:T40S+smTas1R3 (Saimiri sciureus, UniProt A3QP08, T40S); experiment: Ca2+ mobilization, mutated squirrel monkey receptor; assay type: cell-based, squirrel monkey (Saimiri sciureus); settings: aspartame 10mM, neotame 1mM, sucralose 2 mM; compared with smTas1R2/smTas1R3
# [3] = test system: All the human and squirrel monkey mutants; experiment: Ca2+ mobilization, control response of all mutants; assay type: cell-based; settings: sucralose 2 mM
# In short: as §1
# Sequence of smTas1R2/smTas1R3 (A3QP08 20-834): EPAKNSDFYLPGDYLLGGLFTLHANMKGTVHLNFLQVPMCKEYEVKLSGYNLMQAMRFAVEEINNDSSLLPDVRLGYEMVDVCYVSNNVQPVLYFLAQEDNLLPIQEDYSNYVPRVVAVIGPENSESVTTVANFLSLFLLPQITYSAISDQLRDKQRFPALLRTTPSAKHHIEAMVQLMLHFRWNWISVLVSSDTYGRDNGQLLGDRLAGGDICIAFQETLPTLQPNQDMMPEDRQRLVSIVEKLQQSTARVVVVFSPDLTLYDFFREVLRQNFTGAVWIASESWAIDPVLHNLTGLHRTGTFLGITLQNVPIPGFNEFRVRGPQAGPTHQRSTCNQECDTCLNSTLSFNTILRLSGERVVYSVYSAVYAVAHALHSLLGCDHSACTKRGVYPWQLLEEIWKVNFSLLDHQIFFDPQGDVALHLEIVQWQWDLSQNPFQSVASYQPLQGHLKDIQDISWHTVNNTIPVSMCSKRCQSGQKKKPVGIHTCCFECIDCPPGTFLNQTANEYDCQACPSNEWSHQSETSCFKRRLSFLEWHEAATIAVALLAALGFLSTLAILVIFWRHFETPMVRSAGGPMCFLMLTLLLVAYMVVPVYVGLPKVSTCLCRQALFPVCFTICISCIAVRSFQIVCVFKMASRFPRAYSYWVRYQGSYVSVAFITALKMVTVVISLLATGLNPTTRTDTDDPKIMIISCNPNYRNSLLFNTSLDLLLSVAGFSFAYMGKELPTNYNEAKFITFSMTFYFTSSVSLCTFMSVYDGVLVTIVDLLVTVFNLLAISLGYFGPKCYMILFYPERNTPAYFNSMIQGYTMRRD
# Sequence of hTas1R2:S40T/V66L/I67S/D142E+hTas1R3 (Q8TE23 20-839 S40T/V66L/I67S/D142E, one chain of several): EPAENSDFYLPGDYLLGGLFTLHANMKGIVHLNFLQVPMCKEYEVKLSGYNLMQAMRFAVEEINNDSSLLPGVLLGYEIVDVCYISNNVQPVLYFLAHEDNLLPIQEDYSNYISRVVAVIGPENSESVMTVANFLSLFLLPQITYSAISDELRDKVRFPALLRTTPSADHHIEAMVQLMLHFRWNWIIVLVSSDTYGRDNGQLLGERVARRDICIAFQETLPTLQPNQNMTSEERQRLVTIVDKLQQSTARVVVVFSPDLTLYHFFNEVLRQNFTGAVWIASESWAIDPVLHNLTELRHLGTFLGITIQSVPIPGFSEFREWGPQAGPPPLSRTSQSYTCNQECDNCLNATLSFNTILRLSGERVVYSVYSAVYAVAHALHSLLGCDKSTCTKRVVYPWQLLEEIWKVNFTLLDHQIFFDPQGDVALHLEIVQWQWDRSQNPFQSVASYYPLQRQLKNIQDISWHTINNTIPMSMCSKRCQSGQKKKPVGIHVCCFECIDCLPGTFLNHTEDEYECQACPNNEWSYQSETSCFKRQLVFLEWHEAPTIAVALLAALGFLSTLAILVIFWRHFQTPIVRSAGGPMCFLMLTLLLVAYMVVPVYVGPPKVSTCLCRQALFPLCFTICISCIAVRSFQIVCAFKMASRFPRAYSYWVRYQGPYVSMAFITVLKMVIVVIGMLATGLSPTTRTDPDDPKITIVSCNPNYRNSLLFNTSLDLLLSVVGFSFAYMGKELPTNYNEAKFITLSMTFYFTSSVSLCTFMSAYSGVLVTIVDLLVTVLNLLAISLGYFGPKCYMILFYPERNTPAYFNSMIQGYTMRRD
# Sequence of smTas1R2:T40S+smTas1R3 (A3QP08 20-834 T40S): as the sequence (A3QP08 20-834) above, with T21S counted along it
# Sequence of hTas1R2:S40T/I67S+hTas1R3 (Q8TE23 20-839 S40T/I67S, one chain of several): as the sequence (Q8TE23 20-839 S40T/V66L/I67S/D142E, one chain of several) above, with L47V, E123D counted along it
SMILES,calcium response to sweetener [1],response in dose-response experiment (smTas1R2/smTas1R3),EC50 (hTas1R2/hTas1R3) [mM],response in dose-response experiment (hTas1R2/hTas1R3),Bottom (B) of sigmoid dose-response fit (hTas1R2/hTas1R3),Top (T) of sigmoid dose-response fit (hTas1R2/hTas1R3),calcium response to sweetener [2],calcium response to sweetener (smTas1R2:T40S+smTas1R3),calcium response to the control sweetener [3]
"COC(=O)[C@H](Cc1ccccc1)NC(=O)[C@@H](N)CC(=O)O [aspartame, L-α-aspartly-L-phenylalanine methyl ester] (H-Asp-Phe-OMe)",greatly impaired,no response,5,good response,7.074,73.32,greater than multiple mutants that contained the D142E mutant,not able to recover,–
COC(=O)[C@H](Cc1ccccc1)NC(=O)[C@H](CC(=O)O)NCCC(C)(C)C [neotame],greatly impaired,no response,–,good response,−165.1,92.82,–,not able to recover,–
OC[C@H]1O[C@H](O[C@]2(CCl)O[C@H](CCl)[C@@H](O)[C@@H]2O)[C@H](O)[C@@H](O)[C@H]1Cl [sucralose],–,–,–,–,–,–,–,–,significant level of response
